Hits are enriched below; roughly 2.4% of the tested compounds scored in any of these assays.
INS-1E GSIS act: GLuc luminescence reporter in INS-1E cells, primary screen for activators of glucose-dependent secretion of insulin. INS-1E GLuc reporter insulin secretion, 2-3 h. activation, % at 16.6 µM. actives 0.61% (n = 370,000). AID 743287;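 active means lowest replicate activation of at least 40%, so every replicate reaches that level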
Env fusion inh: inhibitors of HIV Env-mediated cell fusion | HeLa-JRFL Env/CEM21 cell fusion, luciferase | inhibition, % at 12.3 µM | actives 1.1% (n = 360,000) | AID 651610;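 active means mean replicate inhibition score of at least 50 and every replicate individually at or above 50; inconclusive means only one of the two criteria met; inactive means mean below 50 and not all replicates reaching 50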
Cneo AK release: causes C. neoformans cell lysis. adenylate kinase release luminescence, 4 h; normalised: neutral wells 0, clomiphene wells 100. lysis activity, % at 15 µM. actives 0.2% (n = 360,000);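 active means mean lysis activity across replicates of at least 80%, whatever share of replicates individually reach that level; inactive means mean lysis activity below 80%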
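Test system: log-phase Cryptococcus neoformans yeast cells. Input: 5 × 10^6 yeast cells/mL. Medium: fresh YPD growth medium. Doses: single dose. Incubation: static 4 h at 37 °C with compound, 1 h detection. Measured by: luminescent adenylate kinase detection reagent. Read-out: signal increase indicating cell lysis. Benchmarks: Clomiphene.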
Rtt109 Vps75: C. albicans Rtt109 histone acetyltransferase inhibition. Q5AAJ8. purified Rtt109/Vps75, ThioGlo CoA-SH fluorescence, 4 h. inhibition, % at 34.9 µM. actives 0.16% (n = 330,000);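 active means inhibition of at least 50% in every replicate; inconclusive means best replicate reaches 50% inhibition but some replicates fall short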
Target sequence (Q5AAJ8 whole entry, looked up): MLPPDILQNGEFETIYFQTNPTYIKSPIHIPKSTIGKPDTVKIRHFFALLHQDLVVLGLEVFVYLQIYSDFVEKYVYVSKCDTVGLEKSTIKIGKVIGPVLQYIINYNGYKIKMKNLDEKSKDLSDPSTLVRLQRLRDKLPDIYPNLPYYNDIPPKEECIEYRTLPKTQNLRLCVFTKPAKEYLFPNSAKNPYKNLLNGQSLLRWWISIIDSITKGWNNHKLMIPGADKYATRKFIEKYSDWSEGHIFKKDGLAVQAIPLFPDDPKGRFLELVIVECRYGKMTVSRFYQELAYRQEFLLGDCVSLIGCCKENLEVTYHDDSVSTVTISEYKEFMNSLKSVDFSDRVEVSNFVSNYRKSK
miR122 inh: blocks miR-122 activity in Huh7 sensor cells | Huh7 miR-122 Renilla luciferase sensor, 48 h; neutral wells = 0, positive control = 100 | activation (reporter increase), % at 12.5 µM | actives 0.3% (n = 340,000) | AID 602342;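 active means mean replicate activation score at least 90 and every replicate individually at or above 90; inconclusive means only one of the two criteria met; inactive means neither criterion met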;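 further: higher luciferase means less miR-122 activity so hits act as miR-122 inhibitors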
dFosB act: activators of mouse delta FosB homodimer. purified delta FosB, TAMRA-CDK5 oligo fluorescence polarization; percent of positive-control signal above neutral wells. P13346. activation, % at 25 µM. actives 0.99% (n = 340,000). AID 493131;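 active means mean activation above about 17%, with every replicate also reaching it, limit read from the data, passing the limit was not always enough; inconclusive means only one of the two conditions met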
Target sequence (P13346 whole entry, looked up): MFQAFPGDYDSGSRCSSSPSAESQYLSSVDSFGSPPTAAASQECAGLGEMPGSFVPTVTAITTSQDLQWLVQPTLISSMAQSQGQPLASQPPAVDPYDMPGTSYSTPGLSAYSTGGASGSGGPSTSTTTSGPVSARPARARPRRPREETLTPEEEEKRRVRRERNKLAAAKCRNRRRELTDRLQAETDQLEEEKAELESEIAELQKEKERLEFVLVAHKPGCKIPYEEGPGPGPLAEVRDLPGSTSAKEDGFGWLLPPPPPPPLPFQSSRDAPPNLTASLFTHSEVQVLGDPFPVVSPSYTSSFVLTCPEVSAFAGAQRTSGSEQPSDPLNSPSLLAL
Large screens that a line does not name were inactive; [ ] = dose if it differs, or a comment.

CCCn1nc(NC(=O)c2ccco2)c2cc3ccccc3nc21	INS-1E GSIS act 44.9 (no result: Cneo AK release, Rtt109 Vps75, miR122 inh)
COc1ccc(C#Cc2cnc3c(c2)C(=O)N([C@@H](C)CO)C[C@@H](C)[C@@H](CN(C)C(=O)Nc2cccc(OC)c2)O3)cc1	none (no result: Cneo AK release, Rtt109 Vps75, dFosB act)
O=C1/C(=C/c2cccs2)NC(=S)N1C1CC1	INS-1E GSIS act 47
C[C@@H]1CN([C@H](C)CO)C(=O)c2cc(NC(=O)CCC(F)(F)F)ccc2O[C@@H](C)CCCCO[C@@H]1CN(C)C(=O)c1ccncc1	Cneo AK release 89 (no result: Rtt109 Vps75, dFosB act)
CC(C)NC[C@H]1[C@@H](c2ccc(C3=CCCC3)cc2)[C@@H](CO)N1C(=O)CC1CC1	none (no result: Env fusion inh, Cneo AK release, Rtt109 Vps75, miR122 inh, dFosB act)
CO[C@H](CN(C)S(=O)(=O)c1ccc(Cl)cc1)[C@@H](C)CN([C@@H](C)CO)S(=O)(=O)c1cccc(Cl)c1	Env fusion inh 77[16.7 µM] (no result: Rtt109 Vps75, miR122 inh, dFosB act)
CO[C@@H](CN(C)S(=O)(=O)c1ccc(Cl)cc1)[C@H](C)CN([C@@H](C)CO)S(=O)(=O)c1cccc(Cl)c1	Env fusion inh 74[16.7 µM] (no result: Rtt109 Vps75, miR122 inh, dFosB act)
O=C(Nc1ccc(Br)cc1)c1cccc(S(=O)(=O)Nc2cnc3ccccc3c2)c1	none (no result: Cneo AK release, miR122 inh)
CCOc1ccccc1N1C(=O)CC(Sc2ccccc2N)C1=O (configuration not stated)	none (no result: Rtt109 Vps75, dFosB act)
CCCc1cc(=O)oc2cc(OCc3nn[nH]n3)ccc12	miR122 inh 164 (no result: INS-1E GSIS act, Rtt109 Vps75)
Cc1nc(CC(C)C)cc(C(=O)N2CCCC(CNS(=O)(=O)c3cccs3)C2)n1 (configuration not stated)	Rtt109 Vps75 60 (no result: Cneo AK release, miR122 inh)
COCCCNc1nc(N)c([N+](=O)[O-])c(Nc2cc(OC)ccc2OC)n1	none
c1ccc(CNc2nc(N3CCOCC3)nc(N3CCOCC3)n2)cc1	none (no result: INS-1E GSIS act, Env fusion inh)
CN(C)CC(=O)Nc1ccc2c(c1)C(=O)N(C)[C@H]1CC[C@H](CC(=O)Nc3ccc(F)cc3)O[C@@H]1CO2	none (no result: Env fusion inh, Cneo AK release, Rtt109 Vps75, miR122 inh, dFosB act)
O=C(Nc1ccncc1)C1c2ccccc2Oc2ccccc21	none (no result: INS-1E GSIS act, Rtt109 Vps75)
O=[N+]([O-])c1ccc(NC(c2ccccc2)c2ccc3cccnc3c2O)cc1 (configuration not stated)	Env fusion inh 62 (no result: INS-1E GSIS act)
c1ccc(-c2sc3ccccc3c2-c2ccc(OCCN3CCCCC3)cc2)cc1	none
CCc1ccc(-n2c(SCC(=O)c3ccc4c(c3)NC(=O)CO4)nc3ccccc3c2=O)cc1	none (no result: Cneo AK release)
OC(c1cccc(OCc2ccccc2)c1)c1nnc(-c2ccccc2)o1 (configuration not stated)	Env fusion inh 73 (no result: INS-1E GSIS act)
CCCSc1nc(N)c2c3c(sc2n1)CN(C)CC3	none (no result: INS-1E GSIS act, Env fusion inh)
CC(C)(C)c1ccc(OCCC(=O)Nc2ccc(N3CCOCC3)cc2N2CCOCC2)cc1	Env fusion inh 68.8 (no result: miR122 inh)
O=C(c1ccccn1)N1CC2(C1)[C@@H](c1ccccc1)[C@H](CO)N2C(=O)C1CCC1	none (no result: Cneo AK release, Rtt109 Vps75, miR122 inh, dFosB act)
CC(C)(C)c1ccc(C(=O)CC(Sc2ccc(Cl)cc2)C(=O)O)cc1 (configuration not stated)	Rtt109 Vps75 126 (no result: Cneo AK release, miR122 inh)
C[C@H](CO)N1C[C@H](C)[C@H](CN(C)Cc2ccc3c(c2)OCO3)Oc2ncc(-c3cc4ccccc4o3)cc2C1=O	none (no result: Env fusion inh, Cneo AK release, Rtt109 Vps75, miR122 inh, dFosB act)
CCOC(=O)c1c(C)n(-c2ccc(C)cc2)c2ccc(OCC(O)CN3CCN(C)CC3)cc12 (configuration not stated)	INS-1E GSIS act 122 (no result: Cneo AK release, miR122 inh)
CCc1c(C(=O)NCc2ccccc2Cl)[nH]c(C)c1C(C)=O	miR122 inh 118 (no result: INS-1E GSIS act)
Cc1ccc(C(=O)NCc2ccc3c(c2)OCO3)cc1	none
CC(C)NC(=O)N[C@H]1C=C[C@H](CC(=O)NCCCN(C)C)O[C@@H]1CO	none (no result: Rtt109 Vps75, dFosB act)
Cc1cccc(COC[C@H](Cc2ccccc2)N2CCN(C(=O)c3cccc(Cl)c3)CCC2=O)c1	Env fusion inh 74.7 (no result: Cneo AK release, Rtt109 Vps75, miR122 inh, dFosB act)
C/C=C/c1cnc2c(c1)C(=O)N([C@@H](C)CO)C[C@@H](C)[C@@H](CN(C)C(=O)C1CCCCC1)O2	Cneo AK release 105 (no result: Rtt109 Vps75, dFosB act)
C[C@@H]1CCCCO[C@@H](CN(C)CC2CCCCC2)[C@H](C)CN([C@H](C)CO)C(=O)c2cc(NC(=O)c3ccccc3)ccc2O1	Env fusion inh 67[16.7 µM] (no result: Rtt109 Vps75, dFosB act)
Cc1ccc(CN2CCSc3ccc(C(=O)NC4CCN(Cc5ccccc5)CC4)cc32)cc1	dFosB act 43
COc1ccc(N2CC(NS(=O)(=O)c3cccs3)CC2=O)cc1OC (configuration not stated)	INS-1E GSIS act 41
COc1ccc2c3c([nH]c2c1)[C@@H](CO)N(C(=O)Nc1cccc(F)c1)CC31CN(S(=O)(=O)c2ccccc2)C1	none (no result: Env fusion inh, Cneo AK release, Rtt109 Vps75, miR122 inh, dFosB act)
CCCCN(CC)CCCNC(=O)c1cc2c(-c3ccc(OC)c(OC)c3)nn(C)c2s1	dFosB act 37
COc1ccc(CNC(=O)CCS(=O)(=O)Cc2ccc(C)cc2)c(OC)c1	none (no result: Cneo AK release)
CN(C)c1nc(Nc2ccc(F)cc2)nc(Oc2ccc(F)cc2)n1	none (no result: miR122 inh)
O=C(COc1ccc(Cl)cc1Cl)N1CCCN(C(=O)COc2ccc(Cl)cc2Cl)CC1	Env fusion inh 83.5
CCC(=O)Nc1ccc2c(c1)C(=O)N(C)C[C@@H](OC)[C@@H](C)CN(CC1CCOCC1)[C@@H](C)CO2	none (no result: Rtt109 Vps75, dFosB act)
COc1ccc(N(C(=O)CSCC(=O)Nc2cc(C)on2)C(C(=O)NC2CCCCC2)c2ccc(O)c(O)c2)cc1 (configuration not stated)	Env fusion inh 57 (no result: Cneo AK release, miR122 inh)
O=C(Nc1ccc(Cl)c(Cl)c1)N[C@@H]1CC[C@@H](CCNC(=O)c2ccc(F)cc2)O[C@@H]1CO	none (no result: Rtt109 Vps75, dFosB act)
C[C@@H]1CCCCO[C@@H](CN(C)Cc2ccc(C(F)(F)F)cc2)[C@H](C)CN([C@@H](C)CO)C(=O)c2cc(NC(=O)Nc3ccc(C(F)(F)F)cc3)ccc2O1	Env fusion inh 59[16.7 µM] (no result: Rtt109 Vps75, dFosB act)
CCCCCCCCN1C(=O)[C@@H](CC(=O)N2CCCC2)C[C@@]2(C(=O)OC)C1=C[C@H](C1CCCC1)O[C@@H]2C	INS-1E GSIS act 112.0 (no result: Cneo AK release, Rtt109 Vps75, miR122 inh, dFosB act)
CCN1C[C@@H]2[C@@H]3C(=O)N(Cc4ccccc4)C(=O)[C@@H]3[C@](CC)(C1=O)N2C(=O)c1ccc(C(C)(C)C)cc1	Env fusion inh 68.2
CC(=O)c1c(C)[nH]c(C(=O)Nc2ccc(C)c(C)c2)c1C	none (no result: INS-1E GSIS act)
CC(=O)N(C)C[C@@H]1[C@@H](c2ccc(-c3cccnc3)cc2)[C@H](CO)N1C(=O)C1CC1	miR122 inh 258[16.7 µM] (no result: Env fusion inh, Rtt109 Vps75, dFosB act)
CCCN1C[C@@H](C)[C@@H](OC)CN(C)C(=O)c2ccc(NC(=O)c3cccc(OC)c3)cc2OC[C@H]1C	none (no result: Rtt109 Vps75, dFosB act)

Bioassay records (PubChem BioAssay)
